Test results from ChEMBL document CHEMBL1649091, “Flavonoids with an oligopolysulfated moiety: a new class of anticoagulant agents” (J Med Chem, 2011).
Activity calls are given as the source filed them. The rule behind the calls is not given here.

Assays:
[1] = Stability of the compound in human plasma assessed as compound remaining after 3 hrs; assay type: ADME, cell-free; conditions: read-out: Activity
Method in brief: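 Compound at 25 µM final in human plasma diluted 1:1 with PBS pH 7.4, shaken at 37 °C for 180 min. Time-zero and 180-min samples quenched with TBA buffer and cold acetonitrile, then centrifuged. Supernatant dried, redissolved and analysed by HPLC. Three independent samples per time point.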

Blood [2] = test: Anticoagulant activity in human whole blood assessed as clotting time at 6.25 x 10^-4M by thromboelastography in presence of intrinsic activators; assay type: functional
Method in brief: (§1)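 Citrated whole blood from healthy donors (1:9 citrate), run within 5 h on a ROTEM analyzer. Compound in saline diluted 1:16 into blood to the final concentration stated; saline control. Intrinsic (InTEM) or extrinsic (ExTEM) activator added. Clot monitored at 37 °C in an oscillating cup-and-pin system for up to 60 min, giving R, K, angle and MA.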

Blood [3] = test: Anticoagulant activity in human whole blood assessed as clotting formation time at 6.25 x 10^-4M by thromboelastography in presence of intrinsic activators; assay type: functional; method in brief: as §1
[4] = Anticoagulant activity in human plasma assessed as concentration required to double prothrombin time; assay type: functional
Method in brief: (§2)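 Citrated pooled normal human plasma mixed 1:1 with compound in water (final 5 × 10-3 to 0.05 × 10^-3 M) and held 2 min at 37 °C. APTT: reagent added, 6 min at 37 °C, then 25 mmol/L CaCl2. PT: prewarmed PT reagent. TT: prewarmed thrombin (100 U/mL). Clotting read on a coagulometer, duplicate, three days (n = 6). Doubling concentration taken from linear regression of each concentration-response curve.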

Mus musculus [5] = test: Anticoagulant activity in mouse assessed as increase in activated partial prothrombin time at 150 umol/kg, ip relative to control; assay type: functional
Method in brief: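 Adult male CD1 mice (30-35 g) given compound in saline ip at 150 µmol/kg, fasted on the day. Citrated portal vein blood taken at 30, 60 and 120 min. APTT measured in platelet-poor plasma. Expressed as ratio to saline-treated mice, mean ± SEM of three experiments.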

[6] = molecular target: T1, Coagulation factor X/antithrombin III (Homo sapiens) (UniProt P01008+P00742); test: Inhibition of human antithrombin 3/factor 10a assessed as 125 x 10^-6M CBS31.39 substrate hydrolysis at 0.5 x 10^-3M; assay type: protein-complex assay
Blood [7] = test: Anticoagulant activity in human whole blood assessed as clotting formation time at 6.25 x 10^-4M by thromboelastography in presence of extrinsic activators; assay type: functional; method in brief: as §1
Blood [8] = test: Anticoagulant activity in human whole blood assessed as maximum amplitude at 6.25 x 10^-4M by thromboelastography in presence of intrinsic activators; assay type: functional; method in brief: as §1
Blood [9] = test: Anticoagulant activity in human whole blood assessed as alpha angle at 6.25 x 10^-4M by thromboelastography in presence of extrinsic activators; assay type: functional; method in brief: as §1
[10] = molecular target: Coagulation factor X (Homo sapiens) (UniProt P00742); test: Inhibition of human factor 10a assessed as 25 x 10^-6M chromogenic TH substrate hydrolysis at 0.5 x 10^-3M
Coagulation factor X (Homo sapiens), sequence (P00742 41-179 limits assumed): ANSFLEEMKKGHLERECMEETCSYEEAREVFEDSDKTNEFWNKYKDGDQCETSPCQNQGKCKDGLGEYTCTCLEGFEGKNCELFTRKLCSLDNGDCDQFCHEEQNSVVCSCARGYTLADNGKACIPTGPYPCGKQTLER
Coagulation factor X (Homo sapiens), sequence (P00742 235-488 limits assumed): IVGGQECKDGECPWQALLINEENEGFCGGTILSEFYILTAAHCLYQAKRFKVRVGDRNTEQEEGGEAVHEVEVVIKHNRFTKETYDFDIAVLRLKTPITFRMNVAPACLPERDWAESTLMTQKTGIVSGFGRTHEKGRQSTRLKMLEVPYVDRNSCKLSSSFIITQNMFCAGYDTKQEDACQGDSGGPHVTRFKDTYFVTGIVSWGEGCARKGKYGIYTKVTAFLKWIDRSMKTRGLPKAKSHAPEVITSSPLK
Method in brief: (§3)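 Direct FXa test, with buffer in place of ATIII: compound in water in 50 mM Tris/HCl pH 8.3, 227 mM NaCl, 0.1% BSA, 10 min at 37 °C. Human FXa (0.5 U/mL final) added for 10 min, then CBS 31.39 (25 or 125 × 10^-6 M). Read at 405 nm every 12 s for 20 min. Percent inhibition from initial slope against water control, Michaelis-Menten fit.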

Blood [11] = test: Anticoagulant activity in human whole blood assessed as maximum amplitude at 6.25 x 10^-4M by thromboelastography in presence of extrinsic activators; assay type: functional; method in brief: as §1
[12] = molecular target: Prothrombin (Homo sapiens) (UniProt P00734); test: Inhibition of human thrombin
Method in brief: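 Direct thrombin assay without ATIII: compound in water in 50 mM Tris/HCl pH 8.3, 227 mM NaCl, 0.1% BSA, 10 min at 37 °C. Human thrombin (0.06 U/mL final) added for 10 min, then Chromozym TH (178 × 10^-6 M). Read at 405 nm every 12 s for 20 min. Percent inhibition from initial slope against water control. Duplicates on ≥3 days.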

[13] = molecular target: T1, Coagulation factor X/antithrombin III (Homo sapiens); test: Inhibition of human antithrombin 3/factor 10a assessed as 25 x 10^-6M CBS31.39 substrate hydrolysis at 1 x 10^-3M; assay type: protein-complex assay
[14] = molecular target: T1, Coagulation factor X/antithrombin III (Homo sapiens); test: Inhibition of human antithrombin 3/factor 10a assessed as 25 x 10^-6M CBS31.39 substrate hydrolysis at 2 x 10^-3M; assay type: protein-complex assay
[15] = molecular target: T1, Coagulation factor X/antithrombin III (Homo sapiens); test: Inhibition of human antithrombin 3/factor 10a assessed as 25 x 10^-6M CBS31.39 substrate hydrolysis at 0.5 x 10^-3M; assay type: protein-complex assay
Blood [16] = test: Anticoagulant activity in human whole blood assessed as clotting time at 6.25 x 10^-4M by thromboelastography in presence of extrinsic activators; assay type: functional; method in brief: as §1
[17] = Antiplatelet activity against collagen EPI-induced human platelet aggregation assessed as closure time at 6.25 x 10^-4M; assay type: functional
Method in brief: (§4)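 Compound solution added to citrated human whole blood (125 µL into 1875 µL) to the final concentration stated, then run on a PFA-100 in collagen/ADP and collagen/epinephrine cartridges. Closure time is the time until platelets occlude the membrane aperture, in seconds. Mean ± SEM of three independent experiments.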

Mus musculus [18] = test: Hepatotoxicity in mouse liver assessed as change in plasma GOT/GPT level at 150 umol/kg, ip; assay type: toxicity, organism-based; conditions: in vivo
Method in brief: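 Male CD1 mice (30-35 g), compound in saline ip at 150 µmol/kg. Portal vein citrated blood taken at 30, 60 and 120 min. GOT and GPT (U/L) measured in platelet-poor plasma on an automated chemistry analyzer. Four independent experiments, mean ± SEM.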

Blood [19] = test: Anticoagulant activity in human whole blood assessed as alpha angle at 6.25 x 10^-4M by thromboelastography in presence of intrinsic activators; assay type: functional; method in brief: as §1
[20] = Antiplatelet activity against collagen ADP-induced human platelet aggregation assessed as closure time at 6.25 x 10^-4M; assay type: functional; method in brief: as §4
[21] = molecular target: T1, Coagulation factor X/antithrombin III (Homo sapiens); test: Inhibition of human antithrombin 3/factor 10a assessed as 125 x 10^-6M CBS31.39 substrate hydrolysis at 2 x 10^-3M; assay type: protein-complex assay
[22] = molecular target: Coagulation factor X (Homo sapiens) (UniProt P00742); test: Inhibition of human factor 10a assessed as 125 x 10^-6M chromogenic TH substrate hydrolysis at 2 x 10^-3M; method in brief: as §3
[23] = molecular target: Coagulation factor X (Homo sapiens) (UniProt P00742); test: Inhibition of human factor 10a assessed as 125 x 10^-6M chromogenic TH substrate hydrolysis at 0.5 x 10^-3M; method in brief: as §3
[24] = (§5) Anticoagulant activity in human plasma assessed as concentration required to double thrombin time; assay type: functional; method in brief: as §2
[25] = molecular target: Coagulation factor X (Homo sapiens) (UniProt P00742); test: Inhibition of human factor 10a assessed as 25 x 10^-6M chromogenic TH substrate hydrolysis at 1 x 10^-3M; method in brief: as §3
[26] = molecular target: T1, Coagulation factor X/antithrombin III (Homo sapiens); test: Inhibition of human antithrombin 3/factor 10a assessed as 125 x 10^-6M CBS31.39 substrate hydrolysis at 1 x 10^-3M; assay type: protein-complex assay
[27] = Anticoagulant activity in human plasma assessed as concentration required to double activated partial prothrombin time; assay type: functional; method in brief: as §2
[28] = molecular target: Coagulation factor X (Homo sapiens) (UniProt P00742); test: Inhibition of human factor 10a assessed as 125 x 10^-6M chromogenic TH substrate hydrolysis at 1 x 10^-3M; method in brief: as §3
Plasma [29] = test: Anticoagulant activity in human plasma assessed as increase in thrombin time at 5 x 10^-3M relative to control; assay type: functional, cell-free
Method in brief: (§6)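 Citrated pooled normal human plasma, 1:1 with compound in water (water control), held 2 min at 37 °C before coagulometer reading. APTT: reagent, 6 min at 37 °C, then 25 mmol/L CaCl2. PT: prewarmed reagent. TT: prewarmed 100 U/mL thrombin. Ratio is clotting time with compound over time with water. Duplicates repeated on three days (n = 6).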

Plasma [30] = test: Anticoagulant activity in human plasma assessed as increase in activated partial prothrombin time at 0.5 x 10^-3M relative to control; assay type: functional; method in brief: as §6
Plasma [31] = test: Anticoagulant activity in human plasma assessed as increase in prothrombin time at 0.5 x 10^-3M relative to control; assay type: functional; method in brief: as §6
Plasma [32] = test: Anticoagulant activity in human plasma assessed as increase in thrombin time at 0.5 x 10^-3M relative to control; assay type: functional, cell-free; method in brief: as §6
[33] = molecular target: Coagulation factor X (Homo sapiens) (UniProt P00742); test: Inhibition of human factor 10a assessed as 25 x 10^-6M chromogenic TH substrate hydrolysis at 2 x 10^-3M; method in brief: as §3
Homo sapiens = species: Homo sapiens; test: as §5; assay type: functional; method in brief: as §2
Plasma [34] = test: Anticoagulant activity in human plasma assessed as increase in prothrombin time at 5 x 10^-3M relative to control; assay type: functional; method in brief: as §6
Plasma [35] = test: Anticoagulant activity in human plasma assessed as increase in activated partial prothrombin time at 5 x 10^-3M relative to control; assay type: functional; method in brief: as §6

Row | Compound | Time (Blood [2]) [s] | Time (Blood [3]) [s] | 2PT [4] [µM] | inhibition [6] [%] | Time (Blood [7]) [s] | Activity (Blood [8]) [mm] | Activity (Blood [9]) [degree] | inhibition [10] | Activity (Blood [11]) [mm] | inhibition [12] | inhibition [13] [%] | inhibition [14] [%] | inhibition [15] | Time (Blood [16]) [s] | Time [17] [s] | Activity (Blood [19]) [degree] | Time [20] [s] | inhibition [21] [%] | inhibition [22] | inhibition [23] | further results
1 | COc1ccc(-c2cc(=O)c3c(O)cc(O[C@@H]4O[C@H](CO[C@@H]5O[C@@H](C)[C@H](OS(=O)(=O)O)[C@@H](OS(=O)(=O)O)[C@H]5OS(=O)(=O)O)[C@@H](OS(=O)(=O)O)[C@H](OS(=O)(=O)O)[C@H]4OS(=O)(=O)O)cc3o2)cc1O | 267 | 229 | 2230 | 28.9 | 150 | 45 | 68 | inactive | 54 | inactive | 22.6 | 43.7 | inactive | 49 | 171 | 57 | 162 | 50.7 | 23.4% | inactive | remaining at 3 h [1]: 95%; fold change (FC) (Mus musculus [5]): 1.5; Activity (Mus musculus [18]): Non-toxic; Activity [24]: > 5000 µM; inhibition [25]: inactive; inhibition [26]: 38.7%; 2aPTT [27]: 435 µM; inhibition [28]: inactive
2 | COc1ccc(-c2cc(=O)c3c(O)cc(OS(=O)(=O)O)cc3o2)cc1OS(=O)(=O)O | – | – | – | – | – | – | – | – | – | – | – | – | – | – | – | – | – | – | – | – | Activity (Plasma [29]): inactive; fold change (FC) (Plasma [30]): 1.65; fold change (FC) (Plasma [31]): 1.1; Activity (Plasma [32]): inactive
3 | C[C@H]1O[C@@H](OC[C@@H]2O[C@H](Oc3c(-c4ccc(OCCOS(=O)(=O)O)c(OCCOS(=O)(=O)O)c4)oc4cc(OCCOS(=O)(=O)O)cc(O)c4c3=O)[C@@H](OS(=O)(=O)O)[C@H](OS(=O)(=O)O)[C@H]2OS(=O)(=O)O)[C@@H](OS(=O)(=O)O)[C@@H](OS(=O)(=O)O)[C@@H]1OS(=O)(=O)O | 560 | 122 | 835 | 20.3 | 111 | 64 | 69 | 25.7% | 61 | inactive | 47.6 | 56 | 28.1% | 105 | >300 | 67 | 204 | 33.6 | 53.3% | inactive | Activity [24]: 867 µM; inhibition [25]: 41.9%; inhibition [26]: 24.8%; 2aPTT [27]: 145 µM; inhibition [28]: 38.8%
4 | COc1ccc([C@@H]2CC(=O)c3c(O)cc(O[C@@H]4O[C@H](CO[C@@H]5O[C@@H](C)[C@H](OS(=O)(=O)O)[C@@H](OS(=O)(=O)O)[C@H]5OS(=O)(=O)O)[C@@H](OS(=O)(=O)O)[C@H](OS(=O)(=O)O)[C@H]4OS(=O)(=O)O)cc3O2)cc1O | 300 | 214 | 3620 | 39.7 | 116 | 40 | 70 | inactive | 59 | inactive | 40.2 | 49.6 | 30.5% | 59 | 167 | 57 | 139 | 58.1 | inactive | inactive | inhibition [33]: inactive; Activity (Homo sapiens): inactive; inhibition [25]: inactive; inhibition [26]: 46.2%; 2aPTT [27]: 413 µM; inhibition [28]: inactive
5 | COc1ccc([C@@H]2CC(=O)c3c(O)cc(OS(=O)(=O)O)cc3O2)cc1OS(=O)(=O)O [HESPERETIN 3',7-O-DISULFATE] | – | – | – | – | – | – | – | – | – | – | – | – | – | – | – | – | – | – | – | – | Activity (Plasma [29]): inactive; Activity (Plasma [32]): inactive; fold change (FC) (Plasma [34]): 1.2; fold change (FC) (Plasma [35]): 1.1
